Measured values: ChEMBL document CHEMBL2346664, “Synthesis, characterization and in vitro anticancer evaluation of novel 1,2,4-triazolin-3-one derivatives” (2013)

Key:
Format in all cases: functional
[1] = system: CCRF-CEM; assay: Growth inhibition of human CCRF-CEM cells assessed as cell growth at 10 uM after 48 hrs by sulforhodamine B assay; conditions: read-out: Activity
Outline: (§1)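 NCI-60 primary screen at a single dose of 10^-5 M. Output is mean growth percent of treated cells relative to untreated controls, where values between 0 and 100 indicate growth inhibition and values below 0 indicate cytotoxicity. Cells were plated 24 h before drug, incubated 48 h at 37 °C, 5% CO2, and stained with SRB after TCA fixation. Suspension cells were fixed with 80% TCA (16% final).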

[2] = system: SN12C; assay: Growth inhibition of human SN12C cells assessed as cell growth at 10 uM after 48 hrs by sulforhodamine B assay; conditions: read-out: Activity
Outline: (§2)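 NCI-60 single-dose screen at 10^-5 M. Cells plated at 5,000–40,000/well by doubling time and grown 24 h at 37 °C, 5% CO2, then drug added from DMSO stock for 48 h continuous exposure. Adherent cells fixed with cold TCA (final 10%), suspension cells with 16% TCA. SRB stain read at 515 nm. Reported as growth percent relative to untreated controls and time-zero plates.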

[3] = system: SK-MEL-2; assay: Growth inhibition of human SK-MEL-2 cells assessed as cell growth at 10 uM after 48 hrs by sulforhodamine B assay; conditions: SK-MEL-2, 48 h, read-out: Activity; outline: as §2
[4] = system: SF-268; assay: Growth inhibition of human SF268 cells assessed as cell growth at 10 uM after 48 hrs by sulforhodamine B assay; conditions: SF-268, 48 h, read-out: Activity; outline: as §2
[5] = system: MDA-MB-435; assay: Growth inhibition of human MDA-MB-435 cells assessed as cell growth at 10 uM after 48 hrs by sulforhodamine B assay; conditions: MDA-MB-435, 48 h, read-out: Activity
Outline: (§3)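 NCI-60 primary single-dose screen at 10^-5 M, 48 h continuous exposure. Adherent cells were fixed with cold TCA (10% final) and suspension cells with 16% final TCA, then stained with 0.4% SRB in 1% acetic acid. Bound dye was solubilized in 10 mM Tris base and read at 515 nm. Output is growth percent relative to untreated controls, and GI% is 100 minus growth percent.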

[6] = Growth inhibition of human HCC2998 cells assessed as cell growth at 10 uM after 48 hrs by sulforhodamine B assay; conditions: HCC 2998, 48 h, read-out: Activity; outline: as §3
[7] = system: Malme-3M; assay: Growth inhibition of human MALME-3M cells assessed as cell growth at 10 uM after 48 hrs by sulforhodamine B assay; conditions: read-out: Activity; outline: as §3
[8] = system: ACHN; assay: Growth inhibition of human ACHN cells assessed as cell growth at 10 uM after 48 hrs by sulforhodamine B assay; conditions: read-out: Activity; outline: as §1
[9] = Growth inhibition of human EKVX cells assessed as cell growth at 10 uM after 48 hrs by sulforhodamine B assay; conditions: read-out: Activity; outline: as §3
[10] = system: COLO 205; assay: Growth inhibition of human COLO205 cells assessed as cell growth at 10 uM after 48 hrs by sulforhodamine B assay; conditions: COLO 205, 48 h, read-out: Activity; outline: as §3
[11] = system: HOP-62; assay: Growth inhibition of human HOP62 cells assessed as cell growth at 10 uM after 48 hrs by sulforhodamine B assay; conditions: HOP-62, 48 h, read-out: Activity; outline: as §3
[12] = system: BT-549; assay: Growth inhibition of human BT549 cells assessed as cell growth at 10 uM after 48 hrs by sulforhodamine B assay; conditions: BT-549, 48 h, read-out: Activity; outline: as §1
[13] = system: RXF 393; assay: Growth inhibition of human RXF393 cells assessed as cell growth at 10 uM after 48 hrs by sulforhodamine B assay; conditions: RXF 393, 48 h, read-out: Activity; outline: as §2
[14] = system: OVCAR-5; assay: Growth inhibition of human OVCAR5 cells assessed as cell growth at 10 uM after 48 hrs by sulforhodamine B assay; conditions: OVCAR-5, 48 h, read-out: Activity; outline: as §2
[15] = system: DU-145; assay: Growth inhibition of human DU145 cells assessed as cell growth at 10 uM after 48 hrs by sulforhodamine B assay; conditions: DU-145, 48 h, read-out: Activity; outline: as §3
[16] = system: PC-3; assay: Growth inhibition of human PC3 cells assessed as cell growth at 10 uM after 48 hrs by sulforhodamine B assay; conditions: PC-3, 48 h, read-out: Activity; outline: as §2
[17] = system: OVCAR-8; assay: Growth inhibition of human OVCAR8 cells assessed as cell growth at 10 uM after 48 hrs by sulforhodamine B assay; conditions: OVCAR-8, 48 h, read-out: Activity; outline: as §2
[18] = system: HOP-92; assay: Growth inhibition of human HOP92 cells assessed as cell growth at 10 uM after 48 hrs by sulforhodamine B assay; conditions: HOP-92, 48 h, read-out: Activity; outline: as §3
[19] = system: NCI-H460; assay: Growth inhibition of human NCI-H460 cells assessed as cell growth at 10 uM after 48 hrs by sulforhodamine B assay; conditions: NCI-H460, 48 h; outline: as §2
[20] = system: SK-MEL-5; assay: Growth inhibition of human SK-MEL-5 cells assessed as cell growth at 10 uM after 48 hrs by sulforhodamine B assay; conditions: SK-MEL-5, 48 h, read-out: Activity; outline: as §2
[21] = system: UACC-257; assay: Growth inhibition of human UACC257 cells assessed as cell growth at 10 uM after 48 hrs by sulforhodamine B assay; conditions: UACC-257, 48 h, read-out: Activity; outline: as §2
[22] = system: KM12; assay: Growth inhibition of human KM12 cells assessed as cell growth at 10 uM after 48 hrs by sulforhodamine B assay; conditions: KM12, 48 h, read-out: Activity; outline: as §3
[23] = system: NCI-H226; assay: Growth inhibition of human NCI-H226 cells assessed as cell growth at 10 uM after 48 hrs by sulforhodamine B assay; conditions: NCI-H226, 48 h, read-out: Activity; outline: as §3
[24] = system: HT-29; assay: Growth inhibition of human HT-29 cells assessed as cell growth at 10 uM after 48 hrs by sulforhodamine B assay; conditions: HT-29, 48 h, read-out: Activity; outline: as §3
[25] = system: LOX IMVI; assay: Growth inhibition of human LOXIMVI cells assessed as cell growth at 10 uM after 48 hrs by sulforhodamine B assay; conditions: read-out: Activity; outline: as §3
[26] = system: SK-OV-3; assay: Growth inhibition of human SKOV3 cells assessed as cell growth at 10 uM after 48 hrs by sulforhodamine B assay; conditions: SK-OV-3, 48 h, read-out: Activity; outline: as §2
[27] = system: HCT-116; assay: Growth inhibition of human HCT116 cells assessed as cell growth at 10 '-4 M after 48 hrs by sulforhodamine B assay; conditions: HCT-116, 48 h, read-out: Activity
[28] = system: RPMI-8226; assay: Growth inhibition of human RPMI8226 cells assessed as cell growth at 10 '-5 M after 48 hrs by sulforhodamine B assay; conditions: RPMI-8226, 48 h, read-out: Activity

Structure (SMILES)	growth at 10 µM [1]	growth at 10 µM [2]	growth at 10 µM [3]	growth at 10 µM [4]	growth at 10 µM [5]	growth at 10 µM [6]	growth at 10 µM [7]	growth at 10 µM [8]	growth at 10 µM [9]	growth at 10 µM [10]	growth at 10 µM [11]	growth at 10 µM [12]	growth at 10 µM [13]	growth at 10 µM [14]	growth at 10 µM [15]	growth at 10 µM [16]	growth at 10 µM [17]	growth at 10 µM [18]	growth at 10 µM [20]	growth at 10 µM [21]	also measured
Cc1nn(-c2ccc(Cl)cc2)c(=O)n1CCN1CCOCC1	63.2%	89.6%	61.1%	48.4%	84.9%	91.3%	59.1%	38.7%	75.5%	107%	33.8%	61.5%	42.1%	92.4%	78.5%	80.8%	116%	30.1%	80.3%	73.4%	growth at 10 µM ([19]; read-out: Activity): 41.8%; growth at 10 µM [22]: 81.3%; growth at 10 µM [23]: 79.4%; growth at 10 µM [24]: 104%; growth at 10 µM [25]: 81.6%; growth at 10 µM [26]: 42.8%
Cc1cc(=O)oc2cc(OCCn3c(C)nn(-c4ccc(Cl)cc4)c3=O)ccc12	13.4%	51.8%	3.55%	50.3%	-38.5%	46.7%	32.9%	41.9%	58.7%	10.6%	27.4%	56.7%	37.4%	38.8%	21.6%	48.5%	17.7%	47.4%	10.8%	22.5%	growth at 100 µM [27]: 23%; inhibition of growth at 10 µM ([19]; read-out: GI): 17.2%; growth at 10 µM [22]: 31.4%; growth at 10 µM [23]: 50.1%; growth at 10 µM [28]: 50%; growth at 10 µM [24]: 0.7%; growth at 10 µM [25]: 48%; growth at 10 µM [26]: 41.1%
